Reference: ChEMBL document CHEMBL2203239, “Discovery of novel 2-(3-(2-chlorophenyl)pyrazin-2-ylthio)-N-arylacetamides as potent HIV-1 inhibitors using a structure-based bioisosterism approach” (Bioorg Med Chem, 2012)

Experiments:
[1] = Cytotoxicity against HIV2 ROD infected in human MT4 cells by MTT assay; assay type: cell-based; conditions: MT4 cells infected with HIV2 ROD
In short: (§1)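 Cytotoxicity measured in parallel on mock-infected MT-4 cells (6×10^5 cells/mL) that received culture medium instead of virus. Serial fivefold compound dilutions were run in triplicate. MTT read-out after 5 days at 540 and 690 nm, using the median OD of three wells. CC50 is the concentration that reduces OD540 of the mock-infected control by 50%.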

[2] = Selectivity index, ratio of CC50 for HIV2 ROD infected in human MT4 cells to EC50 for HIV1 3B; assay type: toxicity, cell-based; conditions: MT4 cells infected with HIV2 ROD, read-out: Ratio CC50/EC50
In short: (§2)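 Selectivity index calculated as CC50/EC50. Both values come from the parallel 5-day MTT assays in MT-4 cells, with mock-infected and HIV-infected wells on the same plate.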

[3] = system: Human immunodeficiency virus 2; experiment: Antiviral activity against HIV2 ROD infected in human MT4 cells assessed as inhibition of virus-induced cytopathic effect by MTT assay; assay type: functional, organism-based; conditions: Human immunodeficiency virus 2, ISOLATE ROD
In short: (§3)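 MT-4 cells, spun 5 min at 1000 rpm and resuspended at 6×10^5 cells/mL, infected with HIV-1(IIIB) or HIV-2(ROD) at 100–300 CCID50. Compounds added at start as serial fivefold dilutions, triplicate wells. Viability read by MTT at 540 and 690 nm five days post-infection, using the median OD of three wells. EC50 is the concentration giving 50% protection against virus-induced cytopathicity.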

[4] = system: Human immunodeficiency virus 1; experiment: Antiviral activity against HIV1 3B infected in human MT4 cells assessed as inhibition of virus-induced cytopathic effect by MTT assay; assay type: functional, organism-based; conditions: Human immunodeficiency virus 1, 3B; in short: as §3
[5] = Selectivity index, ratio of CC50 for HIV1 3B infected in human MT4 cells to EC50 for HIV1 3B; assay type: toxicity, cell-based; conditions: MT4 cells infected with HIV1 3B, read-out: Ratio CC50/EC50; in short: as §2
[6] = Cytotoxicity against HIV1 3B infected in human MT4 cells by MTT assay; assay type: cell-based; conditions: MT4 cells infected with HIV1 3B; in short: as §1
[7] = molecular target: Human immunodeficiency virus type 1 reverse transcriptase (Human immunodeficiency virus 1, UniProt Q72547); experiment: Inhibition of HIV1 recombinant reverse transcriptase assessed as incorporation of biotin-dUTP into […] by colorimetric analysis
In short: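 Highly purified recombinant HIV-1 RT, with […] as template primer on plate-linked nucleotides. Activity measured colorimetrically as incorporation of biotin-dUTP.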

[8] = system: Human immunodeficiency virus; experiment: Antiviral activity against wild type HIV; assay type: functional, organism-based; conditions: Human immunodeficiency virus 1
[9] = system: Human immunodeficiency virus; experiment: Antiviral activity against HIV harboring reverse transcriptase K103N/Y181C mutant; assay type: functional, organism-based; conditions: Human immunodeficiency virus 1
In short: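 MT-4 cells (6×10^5 cells/mL) were infected with 100–300 CCID50 of virus, and mock-infected cells were run in parallel. Compounds were tested in serial fivefold dilutions in triplicate wells. After 5 days, viability was read by MTT reduction at 540 and 690 nm using the median OD of three wells. EC50 is the concentration giving 50% protection against virus-induced cytopathicity.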

Structure (SMILES) | CC50 [1] | selectivity ratio [2] | EC50 [3] | EC50 [4] | selectivity ratio [5] | CC50 [6] | IC50 [7] | EC50 [8] | EC50 [9]
O=C(CSc1nccnc1-c1ccccc1Cl)Nc1ccccc1 | 33 µM | < 1 | > 33 µM | > 35 µM | < 1 | 35 µM |  |  | 
O=C(CSc1nccnc1-c1ccccc1Cl)Nc1ccccc1F | 91 µM | < 1 | > 91 µM | 5.3 µM | 9 | 48 µM |  |  | 
O=C(CSc1nccnc1-c1ccccc1Cl)Nc1ccccc1Cl | 46 µM | < 1 | > 46 µM | 4.6 µM | 7 | 34 µM |  |  | 
O=C(CSc1nccnc1-c1ccccc1Cl)Nc1ccc(Cl)cc1Cl | 34 µM | < 1 | > 34 µM | 5.2 µM | 6 | 29 µM |  |  | 
O=C(CSc1nccnc1-c1ccccc1Cl)Nc1ccccc1Br | 41 µM | < 1 | > 41 µM | 4.2 µM | 7 | 31 µM |  |  | 
Cc1ccc(NC(=O)CSc2nccnc2-c2ccccc2Cl)c(Br)c1 | 35 µM | < 1 | > 35 µM | 4.3 µM | 9 | 31 µM |  |  | 
O=C(CSc1nccnc1-c1ccccc1Cl)Nc1ccc(Cl)cc1Br | 29 µM | < 1 | > 29 µM | 5.1 µM | 5 | 26 µM |  |  | 
CC(=O)c1ccc(NC(=O)CSc2nccnc2-c2ccccc2Cl)c(Br)c1 | 31 µM | < 1 | > 31 µM | 2.5 µM | 12 | 30 µM |  |  | 
COC(=O)c1ccc(NC(=O)CSc2nccnc2-c2ccccc2Cl)c(Br)c1 | 108 µM | < 1 | > 108 µM | 3.7 µM | 25 | 95 µM |  |  | 
CCOC(=O)c1ccc(NC(=O)CSc2nccnc2-c2ccccc2Cl)c(Br)c1 | 62 µM | < 1 | > 62 µM | 9 µM | 5 | 45 µM |  |  | 
O=C(CSc1nccnc1-c1ccccc1Cl)Nc1ccccc1[N+](=O)[O-] | 55 µM | < 1 | > 55 µM | 1.7 µM | 23 | 39 µM | 50 µM |  | 
Cc1ccc(NC(=O)CSc2nccnc2-c2ccccc2Cl)c([N+](=O)[O-])c1 | 148 µM | < 1 | > 148 µM | 2.9 µM | 19 | 54 µM |  |  | 
O=C(CSc1nccnc1-c1ccccc1Cl)Nc1cccnc1Cl | 166 µM | < 1 | > 166 µM | 2.3 µM | 64 | 152 µM |  |  | 
COC(=O)c1sccc1NC(=O)CSc1nccnc1-c1ccccc1Cl | 48 µM | < 1 | > 48 µM | > 68 µM | < 1 | 68 µM |  |  | 
Cc1ccc2sc(NC(=O)CSc3nccnc3-c3ccccc3Cl)nc2c1 | 30 µM | < 1 | > 30 µM | > 32 µM | < 1 | 32 µM |  |  | 
O=C(CSc1nccnc1-c1ccccc1Cl)N1CCCc2ccccc21 | 34 µM | < 1 | > 34 µM | > 33 µM | < 1 | 33 µM |  |  | 
O=C(CSc1nccnc1-c1ccccc1Cl)N1CCc2ccccc2C1 | 50 µM | < 1 | > 50 µM | 4.1 µM | 8 | 33 µM |  |  | 
NS(=O)(=O)c1ccc(NC(=O)CSc2nnc(Br)n2-c2ccc(C3CC3)c3ccccc23)c(Cl)c1 |  |  |  |  |  |  |  | 140 nM | 230 nM
CC(C)Nc1cccnc1N1CCN(C(=O)c2cc3cc(NS(C)(=O)=O)ccc3[nH]2)CC1 [DELAVIRDINE] | > 36 µM |  |  |  | > 1100 | > 36 µM |  |  | 
O=C1Nc2ccc(Cl)cc2[C@@](C#CC2CC2)(C(F)(F)F)O1 [EFAVIRENZ] | > 6.3 µM |  |  |  |  | > 6.3 µM |  |  | 
Cc1ccnc2c1NC(=O)c1cccnc1N2C1CC1 [NEVIRAPINE] | > 15 µM |  |  |  |  | > 15 µM |  |  | 
Nc1ccn([C@H]2CC[C@@H](CO)O2)c(=O)n1 [ZALCITABINE] | > 95 µM | > 74 |  |  | > 93 | > 95 µM |  |  | 
Cc1cn([C@H]2C[C@H](N=[N+]=[N-])[C@@H](CO)O2)c(=O)[nH]c1=O [ZIDOVUDINE] | 249 µM | 56900 |  | 0.021 µM | 12200 | 249 µM |  |  | 
